The values below come from ChEMBL document CHEMBL1152893, “Synthesis and in vitro trichomonicidal, giardicidal and amebicidal activity of N-acetamide(sulfonamide)-2-methyl-4-nitro-1H-imidazoles” (Eur J Med Chem, 2009).

Series [1] deals with Giardia intestinalis. Kind of series: Antiparasitic activity against Giardia intestinalis IMSS:0696 trophozoites after 48 hrs by […]. The format is functional, organism-based. The conditions noted are these: Giardia duodenalis, IMSS:0696, 48 h. The procedure, abridged:
(§1)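 Axenic trophozoites grown in modified TYI-S-33 with 10% calf serum and bovine bile; exposed 48 h at 37 °C to increasing compound concentrations, DMSO as negative control. Then washed, subcultured 48 h in fresh drug-free medium and counted. IC50 by Probit analysis; triplicate, repeated at least twice.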

Series [2] relates to Trichomonas vaginalis. Kind of series: Ratio of Benznidazole IC50 to compound IC50 for Trichomonas vaginalis GT3 trophozoites. The format is functional.
Series [3] concerns Trichomonas vaginalis. Kind of series: Antiparasitic activity against Trichomonas vaginalis GT3 trophozoites after 48 hrs by […]. It is filed as functional, organism-based. The conditions noted are these: GT3, 48 h. The procedure, abridged: as §1
The nature of series [4]: Selectivity index, ratio of CC50 for MDCK cells to IC50 for Trichomonas vaginalis GT3 trophozoites. The format is functional.
For series [5], the system named is Trichomonas vaginalis. Kind of series: Ratio of 2-methyl-4(5)-nitroimidazole IC50 to compound IC50 for Trichomonas vaginalis GT3 trophozoites. It is filed as functional.
Series [6] can be described thus: Cytotoxicity against MDCK cells after 72 hrs by MTT assay. It is filed as cell-based, Canis lupus familiaris. The settings on record: dog. The procedure, abridged: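 MDCK cells in DMEM with 10% FBS and penicillin/streptomycin, 37 °C, 5% CO2. 1.5×10⁴ cells/well seeded; above 80% confluence, medium replaced and compounds added from 6.25 upward, DMSO final 0.05%. After 72 h, MTT added for 4 h at 37 °C. Formazan dissolved in acidified isopropanol (0.4 N HCl), OD 540 nm; untreated cells as negative control; CC50 calculated.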

Series [7] in a line: Selectivity index, ratio of CC50 for MDCK cells to IC50 for Entamoeba histolytica HM-1:IMSS trophozoites. It is filed as functional.
Series [8] is described as follows: Selectivity index, ratio of CC50 for MDCK cells to IC50 for Giardia intestinalis IMSS:0696 trophozoites. The format is functional.
The subject of series [9] is Entamoeba histolytica. Kind of series: Amebicidal activity against Entamoeba histolytica HM-1:IMSS trophozoites after 48 hrs by […]. It is filed as functional, organism-based. The procedure, abridged: as §1
Series [10] deals with Giardia intestinalis. Description: Ratio of Benznidazole IC50 to compound IC50 for Giardia intestinalis IMSS:0696 trophozoites. The format is functional, Giardia duodenalis.
For series [11], the system named is Giardia intestinalis. Kind of series: Ratio of 2-methyl-4(5)-nitroimidazole IC50 to compound IC50 for Giardia intestinalis IMSS:0696 trophozoites. It is filed as functional, Giardia duodenalis.
Series [12] has as its system Entamoeba histolytica. Description: Ratio of 2-methyl-4(5)-nitroimidazole IC50 to compound IC50 for Entamoeba histolytica HM-1:IMSS trophozoites. The format is functional.

Regarding `Cc1nc([N+](=O)[O-])cn1CC(=O)Nc1ccc(F)cc1`, the IC50 in the series with Giardia intestinalis [1] was determined as 21 µM; with Trichomonas vaginalis [3], 5.61 µM; with Entamoeba histolytica [9] it was 11.2 µM. Further, the “Ratio IC50” value in the series with Trichomonas vaginalis [2] is 3; in the series with Trichomonas vaginalis [5], 6. Besides, the “Ratio CC50/IC50” value in series [4] was determined as 148; in series [7], 74; in series [8], 39. Also, in [6], half-maximal cytotoxicity (CC50 at 72 h) was put at 828 µM.
As to `Cc1nc([N+](=O)[O-])cn1S(=O)(=O)c1ccc(F)cc1`, the values for the IC50 with Giardia intestinalis [1], in the series with Trichomonas vaginalis [3] and in the series with Entamoeba histolytica [9] were 10.6 µM, 11.5 µM and 4.44 µM, respectively. The “Ratio CC50/IC50” value is reported as 71 in series [4], 183 in [7] and 77 in series [8]. This molecule had a CC50 at 72 h in series [6] of 813 µM.
Consider `COc1ccc(S(=O)(=O)n2cc([N+](=O)[O-])nc2C)cc1`, for which the figures for the IC50 in the series with Giardia intestinalis [1], in the series with Trichomonas vaginalis [3] and with Entamoeba histolytica [9] were 6.55 µM, 8.41 µM and 8.56 µM, respectively. The “Ratio IC50” value with Giardia intestinalis [10] and in the series with Giardia intestinalis [11] was 2 in each case. The “Ratio CC50/IC50” value in [4] is on record as 38; in [7] it was 38; in [8], 49. In series [6], this molecule returned a CC50 at 72 h of 321 µM.
Take `Cc1nc([N+](=O)[O-])cn1CC(=O)Nc1ccccc1`: the IC50 with Giardia intestinalis [1] was 49.1 µM; in the series with Trichomonas vaginalis [3], 24.6 µM; in the series with Entamoeba histolytica [9], 26.6 µM. Also, the “Ratio CC50/IC50” value is reported as 46 in [4], 43 in [7] and 23 in series [8]. In [6], this molecule returned a CC50 at 72 h of 1140 µM.
On to `Cc1nc([N+](=O)[O-])cn1CC(=O)Nc1ccc(Cl)cc1`, for which the IC50 with Giardia intestinalis [1] is 16 µM; with Trichomonas vaginalis [3], 9.18 µM; in the series with Entamoeba histolytica [9], 18.1 µM. In addition, the “Ratio IC50” value is given as 2 with Trichomonas vaginalis [2] and 5 in the series with Trichomonas vaginalis [5]. Besides, the “Ratio CC50/IC50” value in series [4] is recorded as 70; in series [7], 35; in series [8] it was 40. This molecule returned a half-maximal cytotoxic concentration (CC50) at 72 h in series [6] of 642 µM.
On to `CC(=O)Nc1ccc(S(=O)(=O)n2cc([N+](=O)[O-])nc2C)cc1`, for which the IC50 with Giardia intestinalis [1] was 20.2 µM; in the series with Trichomonas vaginalis [3], 8.73 µM; in the series with Entamoeba histolytica [9], 3.89 µM. Also, the “Ratio CC50/IC50” value in [4] was found to be 118; in [7] it was 265; in series [8], 51. Further, the CC50 at 72 h in [6] amounted to 1030 µM. In the series on Entamoeba histolytica [12], the “Ratio IC50” value stood at 2.
For `Cc1nc([N+](=O)[O-])cn1S(=O)(=O)c1ccc([N+](=O)[O-])cc1`, the IC50 in the series with Giardia intestinalis [1] worked out at 7.5 µM; in the series on Trichomonas vaginalis [3], 2.93 µM; in the series on Entamoeba histolytica [9] it was 7.28 µM. For the same molecule, the “Ratio IC50” value with Trichomonas vaginalis [2] was 6; with Giardia intestinalis [10] it was 2; in the series on Trichomonas vaginalis [5] it was 14; with Giardia intestinalis [11], 2. Besides, the “Ratio CC50/IC50” value turned out to be 209 in series [4], 84 in [7] and 82 in series [8]. For the same molecule, it took 611 µM to reach half-maximal cytotoxicity in [6] (CC50 at 72 h).
For the molecule `Cc1nc([N+](=O)[O-])cn1S(=O)(=O)c1ccccc1`, the IC50 turned out to be 12 µM in the series with Giardia intestinalis [1], 12.5 µM in the series on Trichomonas vaginalis [3] and 6.74 µM in the series on Entamoeba histolytica [9]. Further, the “Ratio CC50/IC50” value is 101 in [4], 188 in series [7] and 106 in series [8]. Moreover, the CC50 at 72 h in series [6] amounted to 1270 µM.
On to `Cc1ncc([N+](=O)[O-])n1CCO` [METRONIDAZOLE], for which the concentration for half-maximal inhibition (IC50) in the series on Giardia intestinalis [1] turned out to be 5.36 µM; in the series on Trichomonas vaginalis [3], 0.29 µM. This molecule had a CC50 at 72 h in series [6] of 68 µM.
Regarding `Cc1nc([N+](=O)[O-])cn1CC(=O)Nc1ccc(C#N)cc1`, the IC50 in the series with Giardia intestinalis [1] turned out to be 11.2 µM; in the series on Trichomonas vaginalis [3], 14.2 µM; with Entamoeba histolytica [9], 41.2 µM. The “Ratio IC50” value in the series with Giardia intestinalis [10] is reported as 2; in the series on Trichomonas vaginalis [5], 3. In addition, the results for the “Ratio CC50/IC50” value in series [4], in series [7] and in series [8] were 47, 16 and 60, respectively. Besides, in series [6], it took 672 µM to reach half-maximal cytotoxicity (CC50 at 72 h).
In the case of `Cc1ccc(S(=O)(=O)n2cc([N+](=O)[O-])nc2C)cc1`, the figures for the IC50 with Giardia intestinalis [1], in the series on Trichomonas vaginalis [3] and with Entamoeba histolytica [9] were 14 µM, 9.96 µM and 3.55 µM, respectively. Moreover, the figures for the “Ratio CC50/IC50” value in [4], in [7] and in series [8] were 99, 278 and 71, respectively. This molecule also yielded a CC50 at 72 h in series [6] of 988 µM. Also, the “Ratio IC50” value in the series with Entamoeba histolytica [12] is listed as 2.
Consider `Cc1nc([N+](=O)[O-])cn1CC(=O)Nc1ccc([N+](=O)[O-])cc1`, for which the IC50 is 15.4 µM in the series on Giardia intestinalis [1], 6.63 µM in the series on Trichomonas vaginalis [3] and 15.3 µM with Entamoeba histolytica [9]. The “Ratio CC50/IC50” value in series [4] is 120; in series [7], 52; in series [8], 52. In addition, in series [6], it took 798 µM to reach half-maximal cytotoxicity (CC50 at 72 h).
Regarding `Cc1nc([N+](=O)[O-])cn1CC(=O)Nc1c(Cl)cccc1Cl`, the IC50 stood at 22 µM in the series with Giardia intestinalis [1], 37 µM in the series on Trichomonas vaginalis [3] and 25.3 µM in the series on Entamoeba histolytica [9]. The “Ratio CC50/IC50” value was 11 in series [4], 16 in [7] and 18 in series [8]. Moreover, the CC50 at 72 h in series [6] turned out to be 396 µM.
On to `Cc1nc([N+](=O)[O-])cn1CC(=O)NCc1ccccc1`, for which the IC50 with Giardia intestinalis [1] was found to be 17.7 µM; in the series on Trichomonas vaginalis [3], 7.98 µM; in the series with Entamoeba histolytica [9], 3.96 µM. Besides, the results for the “Ratio IC50” value in the series with Trichomonas vaginalis [2], in the series with Trichomonas vaginalis [5] and with Entamoeba histolytica [12] were 2, 5 and 2, respectively. Moreover, the “Ratio CC50/IC50” value in series [4] was found to be 10; in [7] it was 20; in series [8], 4. The half-maximal cytotoxic concentration (CC50) at 72 h in series [6] stood at 77.5 µM.
As for `Cc1nc([N+](=O)[O-])cn1S(=O)(=O)c1ccc(Cl)cc1`, the IC50 with Giardia intestinalis [1] came out at 15.3 µM; in the series on Trichomonas vaginalis [3], 7.62 µM; in the series on Entamoeba histolytica [9], 4.03 µM. The figures for the “Ratio CC50/IC50” value in series [4], in [7] and in [8] were 76, 144 and 38, respectively. Moreover, in series [6], the CC50 at 72 h is 578 µM.
As for `Cc1nc([N+](=O)[O-])cn1CC(=O)Nc1cccc(C(F)(F)F)c1`, the IC50 with Giardia intestinalis [1] worked out at 37.6 µM; with Trichomonas vaginalis [3] it was 67.4 µM; in the series on Entamoeba histolytica [9], 29.1 µM. Also, the “Ratio CC50/IC50” value in series [4] is given as 6; in series [7] it was 15; in series [8] it was 12. The molecule further yielded a CC50 at 72 h in series [6] of 435 µM.
In the case of `O=C(Cn1ccnc1[N+](=O)[O-])NCc1ccccc1` [BENZNIDAZOLE], the IC50 in the series on Giardia intestinalis [1] stood at 22.6 µM; in the series on Trichomonas vaginalis [3], 18.6 µM; in the series on Entamoeba histolytica [9], 4.27 µM.
